Laboratory results from ChEMBL document CHEMBL3297645, “Discovery of TD-4306, a long-acting β2-agonist for the treatment of asthma and COPD” (Bioorg Med Chem Lett, 2014).
The source made the active and inactive calls. No cut-off for these calls is given here.

Assays:
Cavia porcellus [1] = assay: Bronchoprotection activity against acetylcholine-induced guinea pig bronchoconstriction model at 1 to 100 ug/ml administered as nebulized dosing measured after 72 hrs; format: functional, organism-based
Outline: (§1)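 Guinea pigs received the compound by nebulizer, and testing took place 72 h after treatment. Pulmonary resistance was measured by head-out plethysmograph in anesthetized, spontaneously breathing animals. Bronchoconstriction was induced by increasing intravenous acetylcholine doses. The ACh dose doubling baseline resistance (PD2) was calculated.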

[2] = biological target: Beta-3 adrenergic receptor (Homo sapiens, UniProt P13945); assay: Agonist activity at human beta3 adrenergic receptor expressed in cells by cAMP accumulation assay; format: functional, cell-based
Sequence of Beta-3 adrenergic receptor (P13945 whole entry): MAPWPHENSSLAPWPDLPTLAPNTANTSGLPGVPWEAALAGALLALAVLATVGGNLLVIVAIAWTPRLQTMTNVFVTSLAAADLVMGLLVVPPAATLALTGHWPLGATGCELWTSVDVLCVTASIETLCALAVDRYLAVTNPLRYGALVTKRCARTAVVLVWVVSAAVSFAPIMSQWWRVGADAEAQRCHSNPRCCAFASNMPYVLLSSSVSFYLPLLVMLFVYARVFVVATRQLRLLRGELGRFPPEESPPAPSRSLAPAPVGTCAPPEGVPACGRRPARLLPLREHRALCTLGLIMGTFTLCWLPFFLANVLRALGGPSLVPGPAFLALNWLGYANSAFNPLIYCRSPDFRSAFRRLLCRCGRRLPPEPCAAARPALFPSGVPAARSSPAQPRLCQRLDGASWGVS
Outline: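 cAMP accumulation read-out in a recombinant cell line heterologously expressing the human β3-adrenoceptor.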

[3] = biological target: T1, Beta-2 adrenergic receptor (Homo sapiens, UniProt P07550); assay: Displacement of [3H]dihydroalprenolol from human beta2 adrenergic receptor expressing cell membrane by competition binding assay
T1 sequence (P07550 whole entry): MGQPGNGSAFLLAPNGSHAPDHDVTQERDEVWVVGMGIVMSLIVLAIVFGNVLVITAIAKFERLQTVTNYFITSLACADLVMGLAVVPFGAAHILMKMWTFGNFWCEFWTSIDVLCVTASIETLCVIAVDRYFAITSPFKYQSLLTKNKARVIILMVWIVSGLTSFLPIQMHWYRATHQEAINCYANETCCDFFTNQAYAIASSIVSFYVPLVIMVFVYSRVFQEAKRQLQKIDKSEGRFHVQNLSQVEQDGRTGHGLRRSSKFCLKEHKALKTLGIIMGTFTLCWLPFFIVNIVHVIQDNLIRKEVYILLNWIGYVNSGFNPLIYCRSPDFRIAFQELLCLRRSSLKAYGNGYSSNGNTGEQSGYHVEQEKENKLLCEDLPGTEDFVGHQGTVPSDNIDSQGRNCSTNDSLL

[4] = biological target: T1, Beta-2 adrenergic receptor; assay: Agonist activity at human beta2 adrenergic receptor expressed in cells by cAMP accumulation assay; format: functional, cell-based
[5] = biological target: T1, Beta-2 adrenergic receptor; assay: Agonist activity at human beta2 adrenergic receptor in human BEAS-2B cells by cAMP accumulation assay; format: functional, cell-based
[6] = biological target: Beta-1 adrenergic receptor (Homo sapiens, UniProt P08588); assay: Agonist activity at human beta1 adrenergic receptor expressed in cells by cAMP accumulation assay; format: functional, cell-based
Sequence of Beta-1 adrenergic receptor (P08588 whole entry): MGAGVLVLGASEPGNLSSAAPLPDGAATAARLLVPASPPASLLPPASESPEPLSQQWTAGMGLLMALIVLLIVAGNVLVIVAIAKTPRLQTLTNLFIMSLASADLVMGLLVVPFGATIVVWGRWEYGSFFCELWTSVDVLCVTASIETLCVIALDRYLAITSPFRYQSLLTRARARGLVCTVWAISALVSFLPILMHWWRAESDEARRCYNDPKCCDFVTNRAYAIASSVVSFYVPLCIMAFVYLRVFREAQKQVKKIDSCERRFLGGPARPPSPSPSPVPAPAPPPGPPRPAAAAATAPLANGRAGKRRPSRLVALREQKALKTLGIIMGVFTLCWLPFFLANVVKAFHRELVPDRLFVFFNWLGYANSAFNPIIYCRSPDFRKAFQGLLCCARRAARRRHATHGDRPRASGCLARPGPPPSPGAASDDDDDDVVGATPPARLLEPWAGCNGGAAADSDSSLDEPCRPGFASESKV

Homo sapiens [7] = organism: Homo sapiens; assay: Selectivity ratio of Ki for human beta1 adrenergic receptor to Ki for human beta2 adrenergic receptor
Outline: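 Competition binding used [3H]dihydroalprenolol as tracer on plasma membranes from cells expressing recombinant human β1- or β2-adrenoceptors. Selectivity is the ratio β1 Ki/β2 Ki.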

[8] = Dissociation constant, pKa of the compound; format: physicochemical
[9] = Clearance in dog; format: ADME, organism-based, Canis lupus familiaris; conditions: in vivo
Homo sapiens [10] = organism: Homo sapiens; assay: Inhibition of muscarinic receptor (unknown origin) at 1 uM
[11] = Oral bioavailability in rat; format: ADME, organism-based; conditions: in vivo
[12] = Oral bioavailability in dog; format: ADME, organism-based, Canis lupus familiaris; conditions: in vivo
hERG (KCNH2) = hERG (KCNH2) (Homo sapiens, UniProt Q12809); assay: Inhibition of human ERG at 40 nM
Sequence of hERG (KCNH2) (Q12809 whole entry): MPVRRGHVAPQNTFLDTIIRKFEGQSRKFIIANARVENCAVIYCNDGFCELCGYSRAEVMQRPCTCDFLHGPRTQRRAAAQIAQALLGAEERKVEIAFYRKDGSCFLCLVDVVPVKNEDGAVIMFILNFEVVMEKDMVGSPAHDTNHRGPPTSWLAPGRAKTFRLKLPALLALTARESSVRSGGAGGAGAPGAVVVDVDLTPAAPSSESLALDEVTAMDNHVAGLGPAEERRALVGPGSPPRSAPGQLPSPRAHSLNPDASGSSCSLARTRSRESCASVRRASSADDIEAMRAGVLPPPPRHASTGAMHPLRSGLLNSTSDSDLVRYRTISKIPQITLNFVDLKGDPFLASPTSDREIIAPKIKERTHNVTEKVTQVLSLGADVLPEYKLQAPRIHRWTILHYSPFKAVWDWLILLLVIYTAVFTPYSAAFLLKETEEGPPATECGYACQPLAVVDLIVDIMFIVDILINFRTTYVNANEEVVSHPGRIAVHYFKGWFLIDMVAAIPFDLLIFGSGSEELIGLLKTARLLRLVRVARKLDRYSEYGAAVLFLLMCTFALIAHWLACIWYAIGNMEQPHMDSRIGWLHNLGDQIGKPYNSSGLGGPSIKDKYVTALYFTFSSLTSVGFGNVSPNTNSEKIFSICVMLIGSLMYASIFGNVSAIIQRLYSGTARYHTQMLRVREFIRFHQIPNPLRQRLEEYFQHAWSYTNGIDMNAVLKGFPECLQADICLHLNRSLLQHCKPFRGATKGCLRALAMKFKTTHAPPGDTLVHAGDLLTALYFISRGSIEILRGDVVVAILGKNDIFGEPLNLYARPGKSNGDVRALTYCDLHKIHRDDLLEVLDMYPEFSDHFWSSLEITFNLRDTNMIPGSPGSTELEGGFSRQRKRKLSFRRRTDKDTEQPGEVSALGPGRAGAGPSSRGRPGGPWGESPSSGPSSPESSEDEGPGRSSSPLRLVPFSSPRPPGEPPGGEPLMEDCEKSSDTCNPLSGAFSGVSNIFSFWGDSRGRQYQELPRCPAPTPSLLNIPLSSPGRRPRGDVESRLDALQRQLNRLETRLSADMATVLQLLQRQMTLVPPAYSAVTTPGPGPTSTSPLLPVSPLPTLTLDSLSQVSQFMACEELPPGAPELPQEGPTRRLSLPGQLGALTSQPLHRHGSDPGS

[13] = Clearance in rat; format: ADME, organism-based; conditions: in vivo
Cavia porcellus [14] = assay: Bronchoprotection activity against acetylcholine-induced guinea pig bronchoconstriction model administered as nebulized dosing measured after 72 hrs; format: functional, organism-based; outline: as §1
[15] = biological target: T2, Muscarinic acetylcholine receptor M2 (Homo sapiens, UniProt P08172); assay: Inhibition of muscarinic acetylcholine receptor M2 (unknown origin)
T2 sequence (P08172 whole entry): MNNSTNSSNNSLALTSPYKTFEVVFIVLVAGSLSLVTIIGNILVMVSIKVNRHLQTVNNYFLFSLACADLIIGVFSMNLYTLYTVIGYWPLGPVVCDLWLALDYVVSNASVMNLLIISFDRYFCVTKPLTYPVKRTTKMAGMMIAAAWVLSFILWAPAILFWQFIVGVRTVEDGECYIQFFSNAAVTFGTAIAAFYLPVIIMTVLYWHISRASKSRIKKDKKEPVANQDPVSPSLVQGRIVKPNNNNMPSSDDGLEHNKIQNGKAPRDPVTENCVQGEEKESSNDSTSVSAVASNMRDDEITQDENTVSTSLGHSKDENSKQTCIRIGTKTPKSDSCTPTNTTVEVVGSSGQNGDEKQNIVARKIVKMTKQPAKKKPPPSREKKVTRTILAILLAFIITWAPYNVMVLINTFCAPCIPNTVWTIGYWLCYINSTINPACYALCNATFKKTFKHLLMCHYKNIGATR

Cavia porcellus [16] = assay: Bronchoprotection activity against acetylcholine-induced guinea pig bronchoconstriction model at >= 30 ug/ml administered as nebulized dosing measured after 72 hrs; format: functional, organism-based; outline: as §1

Compound | EC50 [2] [nM] | Ki [3] [nM] | EC50 [4] [nM] | EC50 [5] [nM] | EC50 [6] [nM] | Ratio Ki (Homo sapiens [7]) | pKa [8] | clearance [9] [mL/min/kg] | inhibition (Homo sapiens [10]) | bioavailability [11] [%] | bioavailability [12] [%] | clearance [13] [mL/min/kg] | Ki [15] [nM] | Activity (Cavia porcellus [1]) | inhibition at 0.04 µM (hERG (KCNH2)) [%] | Activity (Cavia porcellus [14]) | Activity (Cavia porcellus [16])
O=CNc1cc([C@@H](O)CNCCc2ccc(NC[C@H](O)c3ccccc3)cc2)ccc1O [MILVETEROL] | 39.8 | – | – | – | – | 2910 | – | – | – | – | – | – | – | – | – | – | –
CC(C)(C)OC(=O)NCCOc1ccc(Nc2ccc(CCNC[C@H](O)c3ccc(O)c4[nH]c(=O)ccc34)cc2)cc1 | 12.6 | 20 | 0.501 | 2.51 | 12.6 | 26 | – | – | – | – | – | – | – | – | – | – | –
CC(C)(N)COc1ccc(Nc2ccc(CCNC[C@H](O)c3ccc(O)c(NC=O)c3)cc2)cc1 | 39.8 | 25.1 | 0.251 | 3.16 | 6.31 | 94 | – | – | – | – | – | – | – | – | – | – | –
O=c1ccc2c([C@@H](O)CNCCc3ccc(Nc4ccc(OCCN5CCNCC5)cc4)cc3)ccc(O)c2[nH]1 | 39.8 | 10 | 0.126 | 1.58 | 10 | 116 | 9.1 | – | – | – | – | – | – | – | – | – | –
O=C(NCCOc1ccc(Nc2ccc(CCNC[C@H](O)c3ccc(O)c4[nH]c(=O)ccc34)cc2)cc1)c1ccccc1 | 12.6 | 10 | 0.501 | 1.58 | 2 | 13 | – | – | – | – | – | – | – | – | – | – | –
O=c1ccc2c([C@@H](O)CNCCc3ccc(Nc4ccc(OCCN5CCOCC5)cc4)cc3)ccc(O)c2[nH]1 | 50.1 | 20 | 0.316 | 3.16 | 12.6 | 41 | – | – | – | – | – | – | – | – | – | – | –
CS(=O)(=O)N1CCN(CCOc2ccc(Nc3ccc(CCNC[C@H](O)c4ccc(O)c5[nH]c(=O)ccc45)cc3)cc2)CC1 | 31.6 | 31.6 | 0.631 | 6.31 | 7.94 | 30 | – | – | – | – | – | – | – | – | – | – | –
NCCOc1ccc(Nc2ccc(CCNC[C@H](O)c3ccc(O)c4[nH]c(=O)ccc34)cc2)cc1 | 39.8 | 6.31 | 0.1 | 0.501 | 7.94 | 64 | – | – | – | – | – | – | – | – | – | – | –
NCCOCCOc1ccc(Nc2ccc(CCNC[C@H](O)c3ccc(O)c4[nH]c(=O)ccc34)cc2)cc1 | 39.8 | 6.31 | 0.158 | 0.631 | 7.94 | 95 | – | – | – | – | – | – | – | – | – | – | –
CCOc1ccc(Nc2ccc(CCNC[C@H](O)c3ccc(O)c4[nH]c(=O)ccc34)cc2)cc1 | – | 12.6 | 0.251 | 2 | – | 72 | – | – | – | – | – | – | – | – | – | inactive | –

The remaining compounds from weak to strong by Ki [3], led by results:

EC50 [2] [nM] | Ki [3] [nM] | EC50 [4] [nM] | EC50 [5] [nM] | EC50 [6] [nM] | Ratio Ki (Homo sapiens [7]) | pKa [8] | clearance [9] [mL/min/kg] | inhibition (Homo sapiens [10]) | bioavailability [11] [%] | bioavailability [12] [%] | clearance [13] [mL/min/kg] | Ki [15] [nM] | Compound | Activity (Cavia porcellus [1]) | inhibition at 0.04 µM (hERG (KCNH2)) [%] | Activity (Cavia porcellus [14]) | Activity (Cavia porcellus [16])
– | 6.31 | – | – | – | 115 | – | – | – | – | – | – | – | COc1ccc(Nc2ccc(CCNC[C@H](O)c3ccc(O)c4[nH]c(=O)ccc34)cc2)cc1-c1ccccc1 | Active | – | – | –
63.1 | 6.31 | 0.0794 | 1 | 6.31 | 64 | – | 40 | Active | 1 | 5 | 6.67 | 631 | CC(C)(N)COc1ccc(Nc2ccc(CCNC[C@H](O)c3ccc(O)c4[nH]c(=O)ccc34)cc2)cc1 | – | 7 | Dose-dependent effect | Active
39.8 | 5.01 | 0.158 | 0.631 | 7.94 | 95 | – | – | – | – | – | – | – | NCCCOc1ccc(Nc2ccc(CCNC[C@H](O)c3ccc(O)c4[nH]c(=O)ccc34)cc2)cc1 | – | – | – | –
39.8 | 5.01 | 0.126 | 0.631 | 7.94 | 85 | – | – | – | – | – | – | – | NCCCCOc1ccc(Nc2ccc(CCNC[C@H](O)c3ccc(O)c4[nH]c(=O)ccc34)cc2)cc1 | – | – | – | –
6.31 | 3.16 | 0.126 | 0.794 | 2.51 | 20 | – | – | – | – | – | – | – | COc1ccc(Nc2ccc(CCNC[C@H](O)c3ccc(O)c4[nH]c(=O)ccc34)cc2)cc1-c1ccccc1CN | – | – | – | –
25.1 | 1.58 | 0.0794 | 0.316 | 3.98 | 146 | – | – | – | – | – | – | – | COc1ccc(Nc2ccc(CCNC[C@H](O)c3ccc(O)c4[nH]c(=O)ccc34)cc2)cc1-c1cccc(CN)c1 | Active | – | – | –
10 | 1.26 | 0.1 | 0.501 | 2.51 | 101 | – | – | – | – | – | – | – | COc1ccc(Nc2ccc(CCNC[C@H](O)c3ccc(O)c4[nH]c(=O)ccc34)cc2)cc1-c1ccc(CN)cc1 | Active | – | – | –
7.94 | 1 | 0.0631 | 0.631 | 1.58 | 140 | – | – | – | – | – | – | – | CC(C)(N)COc1ccc(Nc2ccc(CCNC[C@H](O)c3ccc(O)c4[nH]c(=O)ccc34)cc2)cc1-c1ccccc1 | – | – | – | –
